ChEMBL document CHEMBL4765307, “Design, synthesis and biological activity of novel 2,3,4,5-tetra-substituted thiophene derivatives as PI3Kα inhibitors with potent antitumor activity” (Eur J Med Chem, 2020)
pIC50, pKi: −log10 of the molar value.

Tests used:
PI3K p110 beta/p85 alpha = PI3K p110 beta/p85 alpha (Homo sapiens, UniProt P42338); experiment: Inhibition of N-terminal His6-tagged human recombinant full length PI3Kbeta co-expressed with human recombinant full length P85alpha in baculovirus infected Sf21 cells using PIP2 peptide as substrate incubated for 1 hr in presence ATP by ADP-Glo Kinase Assay
Summary of the method: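 ADP-Glo reagent 1 for 40 min, then reagent 2 with 60 min equilibration before reading. IC50 taken from inhibition curves; average of at least two runs.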

T47D = experiment: Antiproliferative activity against human T47D cells harboring PIK3CA mutation assessed as reduction in cell viability after 3 days by CellTiter-Glo luminescence assay; assay type: functional, cell-based; conditions: 72 h
Summary of the method: (§1)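 ATCC lines, 10% FBS: T47D, H1975, H460 in RPMI1640; U87MG in DMEM; A549 in F12K. Seeded 3×10^3 per well the day before, exposed to 3-fold serial dilutions or DMSO for 3 days at 37 °C, 5% CO2; CellTiter-Glo luminescence.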

A549 = experiment: Antiproliferative activity against human A549 cells assessed as reduction in cell viability after 3 days by CellTiter-Glo luminescence assay; assay type: functional, cell-based; conditions: A549, 72 h; summary of the method: as §1
[1] = Apparent permeability across apical to basolateral side in human Caco2 cells at 2 uM incubated for 2 hrs by LC-MS/MS analysis; assay type: ADME, cell-based; conditions: Caco-2
Summary of the method: (§2)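 Caco-2 monolayers grown 21–28 days; compound 2 µM both directions in duplicate, DMSO <1%; 2 h at 37 °C, 5% CO2 without shaking. Donor and receiver levels by LC/MS/MS; integrity by lucifer yellow. Papp = (dCr/dt)×Vr/(A×C0); efflux ratio = Papp(B-A)/Papp(A-B).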

[2] = Apparent permeability across basolateral to apical side in human Caco2 cells at 2 uM incubated for 2 hrs by LC-MS/MS analysis; assay type: ADME, cell-based; conditions: Caco-2; summary of the method: as §2
[3] = Clearance in rat liver microsomes at 1 uM measured after 60 mins by LC-MS/MS analysis; assay type: ADME, Microsome; conditions: read-out: CLH
Summary of the method: (§3)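 Compound 1 µM with human or rat microsomes 0.5 mg/mL, preincubated 10 min at 37 °C in 100 mM potassium phosphate pH 7.4, 10 mM MgCl2; started with NADPH, sampled 0–60 min, quenched with cold acetonitrile, LC–MS/MS. A parallel no-NADPH control was run.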

CYP1A2 = target: T1, CYP1A2 (Homo sapiens, UniProt P05177); experiment: Inhibition of CYP1A2 in human liver microsomes using phenacetin as substrate at 10 uM preincubated for 10 mins followed by incubation with NADPH for 10 mins by LC- MS/MS analysis; assay type: ADME; conditions: probe phenacetin, time 20 min
T1 sequence (P05177 whole entry): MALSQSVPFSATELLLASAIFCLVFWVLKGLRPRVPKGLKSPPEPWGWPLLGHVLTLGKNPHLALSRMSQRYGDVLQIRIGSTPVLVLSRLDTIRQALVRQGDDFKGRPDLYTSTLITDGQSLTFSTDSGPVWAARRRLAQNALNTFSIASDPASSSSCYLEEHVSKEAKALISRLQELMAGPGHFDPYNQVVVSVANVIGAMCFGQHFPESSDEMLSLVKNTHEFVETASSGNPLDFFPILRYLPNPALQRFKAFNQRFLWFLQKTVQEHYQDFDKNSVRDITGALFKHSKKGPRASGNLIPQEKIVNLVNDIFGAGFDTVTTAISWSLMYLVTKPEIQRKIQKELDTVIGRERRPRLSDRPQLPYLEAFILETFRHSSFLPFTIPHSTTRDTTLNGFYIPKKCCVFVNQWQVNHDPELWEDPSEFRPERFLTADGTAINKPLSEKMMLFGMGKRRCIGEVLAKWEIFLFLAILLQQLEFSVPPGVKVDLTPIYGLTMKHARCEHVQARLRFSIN
Summary of the method: (§4)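 Human liver microsomes 0.25 mg/mL with probe substrate (CYP1A2 10 µM phenacetin; CYP2D6 5 µM dextromethorphan; CYP3A4 2 µM midazolam), test compound 10 µM; 10 min preincubation at 37 °C, NADPH added (final 10 mM), 10 min at 37 °C; stopped with cold acetonitrile containing internal standards; LC-MS/MS.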

CYP3A4 = CYP3A4 (Homo sapiens, UniProt P08684); experiment: Inhibition of CYP3A4 in human liver microsomes using midazolam as substrate at 10 uM preincubated for 10 mins followed by incubation with NADPH for 10 mins by LC- MS/MS analysis; assay type: ADME; conditions: probe midazolam, time 20 min; summary of the method: as §4
[4] = Half life in Sprague-Dawley rat at 5 mg/kg, iv measured after 24 hrs by LC-MS/MS analysis; assay type: ADME, organism-based; conditions: in vivo
Summary of the method: (§5)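 Male SD rats (n=6), single 5 mg/kg intravenous dose; heparinised blood at 0.083–24 h, centrifuged at 4 °C; plasma quantified by LC–MS/MS; noncompartmental parameters.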

[5] = Clearance in Sprague-Dawley rat at 5 mg/kg, iv measured after 24 hrs by LC-MS/MS analysis; assay type: ADME, organism-based; conditions: in vivo; summary of the method: as §5
[6] = Clearance in human liver microsomes at 1 uM measured after 60 mins by LC-MS/MS analysis; assay type: ADME, Microsome; conditions: read-out: CLH; summary of the method: as §3
[7] = Metabolic stability in rat liver microsomes assessed as parent compound remaining at 1 uM preincubated for 10 mins followed by incubation in phosphate buffer at pH 7.4 for 60 mins by LC-MS/MS analysis; assay type: ADME, Microsome; conditions: time 70 min, read-out: Stabilty; summary of the method: as §3
[8] = target: Phosphatidylinositol 4,5-bisphosphate 3-kinase catalytic subunit alpha isoform (Homo sapiens) (UniProt P42336); experiment: Inhibition of PI3Kalpha in human T47D cells assessed as inhibition of insulin-stimulated Akt phosphorylation at Ser473 residue at 3 uM preincubated for 2 hrs followed by incubation with insulin for 2 hrs by western blot analysis relative to control; assay type: cell-based; conditions: time 4.0 hrs
Summary of the method: (§6)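 T47D cells given compound at 37 °C for 2 h, then stimulated with 1 µg/mL insulin for 2 h; lysed in RIPA with protease/phosphatase inhibitors and 1 mM PMSF; BCA-normalised SDS-PAGE, PVDF blot probed overnight at 4 °C for total Akt and pAkt Ser473, infrared secondary detection.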

[9] = target: Phosphatidylinositol 4,5-bisphosphate 3-kinase catalytic subunit alpha isoform (Homo sapiens) (UniProt P42336); experiment: Inhibition of PI3Kalpha in human T47D cells assessed as inhibition of insulin-stimulated Akt phosphorylation at Ser473 residue at 1 uM preincubated for 2 hrs followed by incubation with insulin for 2 hrs by western blot analysis relative to control; assay type: cell-based; conditions: time 4.0 hrs; summary of the method: as §6
[10] = target: Phosphatidylinositol 4,5-bisphosphate 3-kinase catalytic subunit alpha isoform (Homo sapiens) (UniProt P42336); experiment: Inhibition of PI3Kalpha in human T47D cells assessed as inhibition of insulin-stimulated Akt phosphorylation at Ser473 residue at 0.3 uM preincubated for 2 hrs followed by incubation with insulin for 2 hrs by western blot analysis relative to control; assay type: cell-based; conditions: time 4.0 hrs; summary of the method: as §6
[11] = target: Phosphatidylinositol 4,5-bisphosphate 3-kinase catalytic subunit alpha isoform (Homo sapiens) (UniProt P42336); experiment: Inhibition of PI3Kalpha in human T47D cells assessed as inhibition of insulin-stimulated Akt phosphorylation at Ser473 residue preincubated for 2 hrs followed by incubation with insulin for 2 hrs by western blot analysis relative to control; assay type: cell-based; conditions: dose 0.1-3 µM, time 4.0 hrs; summary of the method: as §6
[12] = Metabolic stability in human liver microsomes assessed as parent compound remaining at 1 uM preincubated for 10 mins followed by incubation in phosphate buffer at pH 7.4 for 60 mins by LC-MS/MS analysis; assay type: ADME, Microsome; conditions: time 70 min, read-out: Stabilty; summary of the method: as §3

Phosphatidylinositol 4,5-bisphosphate 3-kinase catalytic subunit alpha isoform (Homo sapiens), sequence (P42336 whole entry, canonical isoform): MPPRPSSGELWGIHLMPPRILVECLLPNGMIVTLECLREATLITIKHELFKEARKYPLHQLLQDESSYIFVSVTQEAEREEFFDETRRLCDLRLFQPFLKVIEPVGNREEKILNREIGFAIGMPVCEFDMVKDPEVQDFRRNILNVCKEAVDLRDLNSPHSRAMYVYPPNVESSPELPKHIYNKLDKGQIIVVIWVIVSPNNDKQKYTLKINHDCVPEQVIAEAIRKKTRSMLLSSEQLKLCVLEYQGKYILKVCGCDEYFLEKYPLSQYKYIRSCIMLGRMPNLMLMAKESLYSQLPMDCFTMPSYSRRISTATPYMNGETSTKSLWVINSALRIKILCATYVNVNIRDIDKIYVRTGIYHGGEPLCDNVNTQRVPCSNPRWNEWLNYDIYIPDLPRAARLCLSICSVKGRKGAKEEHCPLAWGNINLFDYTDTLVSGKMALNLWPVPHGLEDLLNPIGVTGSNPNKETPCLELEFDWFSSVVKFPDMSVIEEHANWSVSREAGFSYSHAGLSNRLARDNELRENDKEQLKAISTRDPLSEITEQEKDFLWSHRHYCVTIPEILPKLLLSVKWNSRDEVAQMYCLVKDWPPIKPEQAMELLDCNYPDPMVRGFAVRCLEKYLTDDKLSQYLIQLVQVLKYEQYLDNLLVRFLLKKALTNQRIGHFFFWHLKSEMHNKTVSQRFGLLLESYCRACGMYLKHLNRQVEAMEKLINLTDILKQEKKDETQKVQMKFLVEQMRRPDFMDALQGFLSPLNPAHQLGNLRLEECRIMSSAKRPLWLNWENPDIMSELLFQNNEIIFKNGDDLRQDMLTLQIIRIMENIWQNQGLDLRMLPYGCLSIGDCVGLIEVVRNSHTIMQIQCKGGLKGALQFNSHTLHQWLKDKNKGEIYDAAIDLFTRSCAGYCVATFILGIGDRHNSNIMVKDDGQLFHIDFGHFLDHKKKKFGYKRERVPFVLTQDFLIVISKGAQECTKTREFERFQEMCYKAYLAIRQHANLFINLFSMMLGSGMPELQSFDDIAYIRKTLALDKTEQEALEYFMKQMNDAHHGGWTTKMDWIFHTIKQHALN
PI3K p110 beta/p85 alpha, sequence (P27986 whole entry): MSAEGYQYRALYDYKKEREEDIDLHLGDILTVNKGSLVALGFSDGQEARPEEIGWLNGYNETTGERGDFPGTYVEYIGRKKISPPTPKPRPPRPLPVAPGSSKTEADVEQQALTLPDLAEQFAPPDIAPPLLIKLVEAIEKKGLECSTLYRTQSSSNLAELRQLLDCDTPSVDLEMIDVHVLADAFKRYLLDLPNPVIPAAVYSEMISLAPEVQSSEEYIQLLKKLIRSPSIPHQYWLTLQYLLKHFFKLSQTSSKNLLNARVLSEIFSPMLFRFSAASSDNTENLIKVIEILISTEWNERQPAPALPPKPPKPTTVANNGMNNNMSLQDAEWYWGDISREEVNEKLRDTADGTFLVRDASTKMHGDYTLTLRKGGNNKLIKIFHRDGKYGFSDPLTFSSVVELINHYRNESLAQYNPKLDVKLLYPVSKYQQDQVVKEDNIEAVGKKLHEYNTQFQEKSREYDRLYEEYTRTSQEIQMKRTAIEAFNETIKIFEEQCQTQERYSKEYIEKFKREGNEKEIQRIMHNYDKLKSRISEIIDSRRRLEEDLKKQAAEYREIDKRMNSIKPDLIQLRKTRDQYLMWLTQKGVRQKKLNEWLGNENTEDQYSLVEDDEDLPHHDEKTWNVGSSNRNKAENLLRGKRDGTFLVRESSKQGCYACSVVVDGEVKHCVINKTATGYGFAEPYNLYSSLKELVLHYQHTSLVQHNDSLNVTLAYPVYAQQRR
PI3K p110 beta/p85 alpha, sequence (P42338 whole entry): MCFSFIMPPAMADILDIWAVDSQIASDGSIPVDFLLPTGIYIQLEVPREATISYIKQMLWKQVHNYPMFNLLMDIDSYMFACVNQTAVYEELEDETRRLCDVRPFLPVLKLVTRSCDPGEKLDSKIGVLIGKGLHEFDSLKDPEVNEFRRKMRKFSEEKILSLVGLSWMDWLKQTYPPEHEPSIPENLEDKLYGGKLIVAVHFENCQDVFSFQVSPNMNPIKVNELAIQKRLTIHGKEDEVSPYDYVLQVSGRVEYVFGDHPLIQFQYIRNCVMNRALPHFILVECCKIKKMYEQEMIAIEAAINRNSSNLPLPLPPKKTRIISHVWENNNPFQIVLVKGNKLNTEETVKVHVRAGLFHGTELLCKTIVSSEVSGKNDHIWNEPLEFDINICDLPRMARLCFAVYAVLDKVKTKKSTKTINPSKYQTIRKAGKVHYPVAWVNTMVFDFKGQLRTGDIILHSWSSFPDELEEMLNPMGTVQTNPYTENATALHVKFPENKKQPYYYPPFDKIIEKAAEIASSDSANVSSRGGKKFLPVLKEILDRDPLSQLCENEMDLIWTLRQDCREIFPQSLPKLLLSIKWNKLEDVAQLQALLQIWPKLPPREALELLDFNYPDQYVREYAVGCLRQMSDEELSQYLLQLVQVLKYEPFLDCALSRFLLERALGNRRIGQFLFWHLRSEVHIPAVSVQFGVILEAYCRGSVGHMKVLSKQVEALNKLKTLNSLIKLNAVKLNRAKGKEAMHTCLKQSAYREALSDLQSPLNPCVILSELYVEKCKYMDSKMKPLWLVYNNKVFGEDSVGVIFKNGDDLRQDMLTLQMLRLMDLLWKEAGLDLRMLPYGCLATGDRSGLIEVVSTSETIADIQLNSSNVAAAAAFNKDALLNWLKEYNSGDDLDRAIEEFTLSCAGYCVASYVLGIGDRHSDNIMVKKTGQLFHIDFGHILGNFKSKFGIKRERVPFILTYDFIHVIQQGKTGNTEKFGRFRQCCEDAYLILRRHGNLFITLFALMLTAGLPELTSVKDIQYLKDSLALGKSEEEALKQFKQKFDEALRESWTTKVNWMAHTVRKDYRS
CYP3A4, sequence (P08684 whole entry): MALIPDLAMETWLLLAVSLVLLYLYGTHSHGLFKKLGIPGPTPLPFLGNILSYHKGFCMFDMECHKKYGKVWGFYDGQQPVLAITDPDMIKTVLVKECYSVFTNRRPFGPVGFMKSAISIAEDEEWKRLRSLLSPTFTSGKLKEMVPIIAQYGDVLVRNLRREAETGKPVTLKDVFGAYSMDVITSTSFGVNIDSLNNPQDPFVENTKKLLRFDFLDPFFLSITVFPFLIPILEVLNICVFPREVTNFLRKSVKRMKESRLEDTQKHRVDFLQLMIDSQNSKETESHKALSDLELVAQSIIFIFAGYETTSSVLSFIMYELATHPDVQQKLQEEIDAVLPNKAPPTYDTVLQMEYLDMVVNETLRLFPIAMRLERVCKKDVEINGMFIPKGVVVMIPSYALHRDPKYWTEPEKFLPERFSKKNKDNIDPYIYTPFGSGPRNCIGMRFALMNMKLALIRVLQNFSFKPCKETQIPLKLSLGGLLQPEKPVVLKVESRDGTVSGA

## N#Cc1c(N2CCOCC2)sc(-c2nc[nH]n2)c1-c1ccc(NC(=O)Nc2ccccc2Cl)cc1
PI3K p110 beta/p85 alpha
  pIC50: 6.97
  pKi: 7.05
T47D
  pIC50: 6.51
A549
  pIC50: 5.42
[1]
  Papp A→B at 2 h, 2 µM: 7.8 ×10⁻⁶ cm/s
[2]
  Papp B→A at 2 h, 2 µM: 8.4 ×10⁻⁶ cm/s
[3]
  microsomal CLint at 1 µM: 32.8 µL/min/mg
CYP1A2
  inhibition at 10 min, 10 µM: 27.8%
CYP3A4
  inhibition at 10 min, 10 µM: 1.5%
[4]
  half-life: 1.98 h
[5]
  clearance: 52.4 mL/min/kg
[6]
  microsomal CLint at 1 µM: 24.8 µL/min/mg
[7]
  remaining at 1 h, 1 µM: 42.6%
[8]
  inhibition: 90%
[9]
  inhibition: 78%
[10]
  inhibition: 59%
[11]
  inhibition: Dose-dependent effect
[12]
  remaining at 1 h, 1 µM: 47.8%
